In ChEMBL document CHEMBL4004808, “Antibacterial and Cytotoxic Phenolic Metabolites from the Fruits of Amorpha fruticosa” (J Nat Prod, 2017):
In brackets after ≈: the same amount, converted by molar mass. Activity calls are given as the source filed them. The calls are words filed in the database; no cut-off is given here.

Legend:
Staphylococcus aureus [1] = assay: Antibacterial activity against Staphylococcus aureus ATCC 25923 by broth microdilution method; assay type: functional
Staphylococcus aureus [2] = assay: Antibacterial activity against methicilin-resistant Staphylococcus aureus ATCC 700699 by broth microdilution method; assay type: functional; conditions: Mu50
How it was run: (§1)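 MIC determined by broth microdilution following CLSI recommendations, with moxifloxacin as positive control and DMSO as negative control.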

Enterococcus faecalis [3] = assay: Antibacterial activity against Enterococcus faecalis ATCC 29212 by broth microdilution method; assay type: functional; how it was run: as §1
Enterococcus faecalis [4] = assay: Antibacterial activity against vancomycin-resistant Enterococcus faecalis ATCC 51299 by broth microdilution method; assay type: functional; how it was run: as §1
Enterococcus faecium [5] = assay: Antibacterial activity against Enterococcus faecium ATCC 35667 by broth microdilution method; assay type: functional
How it was run: (§2)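 MIC by broth microdilution following CLSI recommendations; moxifloxacin as positive control, DMSO as negative control.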

Enterococcus faecium [6] = assay: Antibacterial activity against Enterococcus faecium ATCC 700221 by broth microdilution method; assay type: functional; how it was run: as §2
[7] = system: Mycobacterium tuberculosis; assay: Antibacterial activity against Mycobacterium tuberculosis by broth microdilution method; assay type: functional
Acinetobacter baumannii = assay: Antibacterial activity against Acinetobacter baumannii ATCC BAA1605 by broth microdilution method; assay type: functional; how it was run: as §2
MRC5 = assay: Cytotoxicity against human MRC5 cells after 48 hrs by resazurin dye-based fluorescence analysis; assay type: cell-based; conditions: MRC5, 48 h
THP-1 = assay: Cytotoxicity against human THP1 cells after 48 hrs by resazurin dye-based fluorescence analysis; assay type: cell-based; conditions: THP-1, 48 h
L5178Y = assay: Cytotoxicity against mouse L5178Y cells by MTT assay; assay type: functional, cell-based
How it was run: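 MTT proliferation assay on the L5178Y murine lymphoma line, run three times; kahalalide F as positive control and 0.1% DMSO in medium as negative control.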

Row | Compound | MIC (Staphylococcus aureus [1]) | MIC (Staphylococcus aureus [2]) | MIC (Enterococcus faecalis [3]) | MIC (Enterococcus faecalis [4]) | MIC (Enterococcus faecium [5]) | MIC (Enterococcus faecium [6]) | MIC [7] | MIC (Acinetobacter baumannii) | IC50 (MRC5) | IC50 (THP-1) | Activity (L5178Y) | IC50 (L5178Y)
1 | CC(C)=CCC/C(C)=C/Cc1c(O)cc(/C=C\c2ccccc2)c(C(=O)O)c1O | 50 µM (≈ 19.6 µg/mL) | 100 µM (≈ 39.2 µg/mL) | 50 µM (≈ 19.6 µg/mL) | 100 µM (≈ 39.2 µg/mL) | 50 µM (≈ 19.6 µg/mL) | 100 µM (≈ 39.2 µg/mL) | > 50 µM | > 50 µM | 100 µM | 100 µM | inactive | 
2 | COc1ccc(-c2coc3cc(O)c(C/C=C(\C)CCC=C(C)C)c(O)c3c2=O)cc1O | 100 µM (≈ 43.7 µg/mL) | 100 µM (≈ 43.7 µg/mL) | 25 µM (≈ 10.9 µg/mL) | 50 µM (≈ 21.8 µg/mL) | 25 µM (≈ 10.9 µg/mL) | 12.5 µM (≈ 5.46 µg/mL) | > 50 µM | > 50 µM | 50 µM | 50 µM |  | 
3 | CC(C)=CCC/C(C)=C/Cc1c(O)cc(/C=C/c2ccccc2)cc1O [AMORPHASTILBOL] | 6.3 µM (≈ 2.2 µg/mL) | 3.1 µM (≈ 1.08 µg/mL) | 12.5 µM (≈ 4.36 µg/mL) | 6.3 µM (≈ 2.2 µg/mL) | 6.3 µM (≈ 2.2 µg/mL) | 6.3 µM (≈ 2.2 µg/mL) | > 50 µM | > 50 µM | 50 µM | 25 µM | inactive | 
4 | COc1cc2c(cc1OC)[C@@H]1C(=O)c3ccc4c(c3O[C@@H]1CO2)C[C@H](C(C)(C)O)O4 [DALPANOL] |  |  |  |  |  |  |  |  |  |  |  | 0.7 µM
5 | C=C(C)[C@@H](O)CC/C(C)=C/Cc1c(O)cc(CCc2ccccc2)c(C(=O)O)c1O |  |  |  |  |  |  |  |  |  |  | inactive | 
6 | COc1cc(O)c2c(c1)O[C@@H]1COc3cc(OC)c(OC)cc3[C@@H]1C2=O |  |  |  |  |  |  |  |  |  |  |  | 0.2 µM
7 | COc1cc2c(cc1OC)-c1c(oc3c4c(ccc3c1=O)OC(C)(C)C=C4)CO2 [DEHYDRODEGUELIN] |  |  |  |  |  |  |  |  |  |  |  | 10.2 µM
8 | C=C(CO)[C@H]1Cc2c(ccc3c2O[C@@H]2COc4cc(OC)c(OC)cc4[C@]2(O)C3=O)O1 [DABINOL] |  |  |  |  |  |  |  |  |  |  |  | 0.2 µM
9 | COc1cc2c(cc1OC)[C@@H]1C(=O)c3ccc4c(c3O[C@@H]1CO2)C[C@H](C(C)(C)O[C@@H]1O[C@H](CO)[C@@H](O)[C@H](O)[C@H]1O)O4 |  |  |  |  |  |  |  |  |  |  |  | 1.7 µM
10 | C/C=C1\NC(=O)[C@H](Cc2ccccc2)NC(=O)[C@@H](C(C)C)NC(=O)[C@@H](C(C)CC)NC(=O)[C@H](NC(=O)[C@H](NC(=O)[C@H](CCCN)NC(=O)[C@@H]2CCCN2C(=O)[C@H](NC(=O)[C@@H](NC(=O)[C@@H](NC(=O)[C@H](NC(=O)CCCC(C)C)C(C)C)C(C)O)C(C)C)C(C)C)C(C)CC)C(C)OC(=O)[C@H](C(C)C)NC1=O (some centres not stated) |  |  |  |  |  |  |  |  |  |  |  | 4.3 µM
11 | COc1cc(CCc2ccccc2)c(C(=O)O)c(O)c1CC=C(C)C [AMORFRUTIN A] | 50 µM (≈ 17 µg/mL) | 6.3 µM (≈ 2.14 µg/mL) | 100 µM (≈ 34 µg/mL) | 25 µM (≈ 8.51 µg/mL) | 50 µM (≈ 17 µg/mL) | 25 µM (≈ 8.51 µg/mL) | > 50 µM | > 50 µM |  | 50 µM | inactive | 
12 | COc1ccc(-c2coc3c(C/C=C(\C)CCC=C(C)C)c(O)cc(O)c3c2=O)cc1O | 100 µM (≈ 43.7 µg/mL) | 100 µM (≈ 43.7 µg/mL) | 50 µM (≈ 21.8 µg/mL) | 100 µM (≈ 43.7 µg/mL) | 25 µM (≈ 10.9 µg/mL) | 25 µM (≈ 10.9 µg/mL) | > 50 µM | > 50 µM | 50 µM | 50 µM |  | 
13 | COC1=CC(=O)[C@]2(C=C1OC)OC[C@H]1Oc3c4c(cc(O)c3C(=O)[C@H]12)OC(C)(C)C=C4 |  |  |  |  |  |  |  |  |  |  |  | 1.3 µM
14 | COc1cc(/C=C/c2ccccc2)cc(OC)c1C/C=C(\C)CCC=C(C)C | > 100 µM | > 100 µM | > 100 µM | > 100 µM | 100 µM (≈ 37.7 µg/mL) | > 100 µM | > 50 µM | > 50 µM | 100 µM | 100 µM | inactive | 
15 | C=C(C)[C@@H](O)CC/C(C)=C/Cc1c(OC)cc(CCc2ccccc2)c(C(=O)O)c1O |  |  |  |  |  |  |  |  |  |  | inactive | 
16 | C=C(C)[C@H]1Cc2c(ccc3c2O[C@@H]2COc4cc(OC)c(OC)cc4[C@@H]2C3=O)O1 [ROTENONE] |  |  |  |  |  |  |  |  |  |  |  | 0.3 µM
17 | CC(C)=CCC/C(C)=C/Cc1c(O)cc(CCc2ccccc2)cc1O | 25 µM (≈ 8.76 µg/mL) | 6.3 µM (≈ 2.21 µg/mL) | 25 µM (≈ 8.76 µg/mL) | 12.5 µM (≈ 4.38 µg/mL) | 12.5 µM (≈ 4.38 µg/mL) | 12.5 µM (≈ 4.38 µg/mL) | > 50 µM | > 50 µM |  | 50 µM | inactive | 
18 | COC1=C[C@]2(OC[C@H]3Oc4c(ccc5c4C=CC(C)(C)O5)C(=O)[C@H]32)C(=O)CC1=O |  |  |  |  |  |  |  |  |  |  |  | 7.6 µM
19 | CC(C)=CCC/C(C)=C/Cc1c(O)cc(/C=C\c2ccccc2)cc1O | 100 µM (≈ 34.8 µg/mL) | 100 µM (≈ 34.8 µg/mL) | 100 µM (≈ 34.8 µg/mL) | 100 µM (≈ 34.8 µg/mL) | 100 µM (≈ 34.8 µg/mL) | 100 µM (≈ 34.8 µg/mL) | > 50 µM | > 50 µM | 100 µM | 100 µM | inactive | 
20 | CC(C)=CCC/C(C)=C\Cc1c(O)cc(CCc2ccccc2)c(C(=O)O)c1O | 100 µM (≈ 39.5 µg/mL) | 100 µM (≈ 39.5 µg/mL) | 100 µM (≈ 39.5 µg/mL) | 100 µM (≈ 39.5 µg/mL) | 100 µM (≈ 39.5 µg/mL) | 100 µM (≈ 39.5 µg/mL) | > 50 µM | > 50 µM | 100 µM | 100 µM | inactive | 
21 | CC(C)=CCC/C(C)=C/Cc1c(O)cc(O)c2c1O[C@H](c1ccccc1)[C@H](O)C2=O | 100 µM (≈ 40.8 µg/mL) | 100 µM (≈ 40.8 µg/mL) | 50 µM (≈ 20.4 µg/mL) | 100 µM (≈ 40.8 µg/mL) | 100 µM (≈ 40.8 µg/mL) | 100 µM (≈ 40.8 µg/mL) | > 50 µM | > 50 µM | 100 µM | 100 µM |  | 
22 | CC(C)=CCC/C(C)=C/Cc1c(O)cc(/C=C/c2ccccc2)c(C(=O)O)c1O | 12.5 µM (≈ 4.91 µg/mL) | 12.5 µM (≈ 4.91 µg/mL) | 25 µM (≈ 9.81 µg/mL) | 25 µM (≈ 9.81 µg/mL) | 25 µM (≈ 9.81 µg/mL) | 25 µM (≈ 9.81 µg/mL) | > 50 µM | > 50 µM | 100 µM | 100 µM | inactive | 
23 | COc1c(N2C[C@@H]3CCCN[C@@H]3C2)c(F)cc2c(=O)c(C(=O)O)cn(C3CC3)c12 [MOXIFLOXACIN] | < 0.9 µM | 3.8 µM (≈ 1.53 µg/mL) | 0.9 µM (≈ 0.361 µg/mL) | 0.9 µM (≈ 0.361 µg/mL) | 1.9 µM (≈ 0.763 µg/mL) | 7.8 µM (≈ 3.13 µg/mL) |  |  |  |  |  | 
24 | CC(C)=CCC/C(C)=C/Cc1c(O)ccc(C(=O)/C=C/c2ccc(O)cc2)c1O [XANTHOANGELOL] | 25 µM (≈ 9.81 µg/mL) | 3.1 µM (≈ 1.22 µg/mL) | 12.5 µM (≈ 4.91 µg/mL) | 6.3 µM (≈ 2.47 µg/mL) | 12.5 µM (≈ 4.91 µg/mL) | 3.1 µM (≈ 1.22 µg/mL) | > 50 µM | > 50 µM | 25 µM | 25 µM |  | 
25 | COc1cc(CCc2ccccc2)c(C(=O)O)c(O)c1C/C=C(/C)CCC=C(C)C | 12.5 µM (≈ 5.11 µg/mL) | 12.5 µM (≈ 5.11 µg/mL) | 6.3 µM (≈ 2.57 µg/mL) | 6.3 µM (≈ 2.57 µg/mL) | 6.3 µM (≈ 2.57 µg/mL) | 6.3 µM (≈ 2.57 µg/mL) | > 50 µM | > 50 µM | 100 µM | 100 µM | inactive | 
26 | COc1cc2c(cc1OC)[C@@H]1C(=O)c3c(O)cc4c(c3O[C@@H]1CO2)C=CC(C)(C)O4 [TOXICAROL] |  |  |  |  |  |  |  |  |  |  |  | 0.2 µM
27 | COc1cc2c(cc1OC)[C@@H]1C(=O)c3ccc(O)c(CC=C(C)C)c3O[C@@H]1CO2 [ROTENONIC ACID] |  |  |  |  |  |  |  |  |  |  |  | 0.6 µM
28 | COc1cc2c(cc1OC)[C@@H]1C(=O)c3ccc4c(c3O[C@@H]1CO2)C=CC(C)(C)O4 [DEGUELIN] |  |  |  |  |  |  |  |  |  |  |  | 0.2 µM
